Experimental data published in ChEMBL document CHEMBL3297708, “Lead optimization of a novel series of imidazo[1,2-a]pyridine amides leading to a clinical candidate (Q203) as a multi- and extensively-drug-resistant anti-tuberculosis agent” (J Med Chem, 2014).
In brackets after ≈: the same amount, converted by molar mass.

Experiments:
Cytochrome P450 2C9 = Cytochrome P450 2C9 (Homo sapiens, UniProt P11712); assay: Inhibition of recombinant CYP2C9 (unknown origin) by LC/MS/MS analysis; assay type: ADME
Method in brief: (§1)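 Recombinant CYP enzymes (5 pmol/mL) with substrate, in 100 mM potassium phosphate pH 7.4, 3.3 mM MgCl2, with or without 1 mM NADPH; incubated 10 min (CYP1A2, CYP2C9), 20 min (CYP2C19, CYP2D6), or 3 min (CYP3A4); stopped with cold stop solution containing tolbutamide internal standard; metabolite measured by LC-MS/MS.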

[1] = Volume of distribution at steady state in mouse at 2 mg/kg, iv; assay type: ADME, organism-based; design: dose 2 mg/kg, route intravenous; conditions: in vivo, read-out: Vdss
Method in brief: (§2)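 Mice dosed at 2 mg/kg i.v. and 10 mg/kg p.o.; plasma sampled and PK parameters (half-life, clearance, volume of distribution, Cmax, Tmax, AUC, oral bioavailability) derived from the plasma concentration–time profiles.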

[2] = Elimination half life in mouse at 2 mg/kg, iv; assay type: ADME, organism-based; design: dose 2 mg/kg, route intravenous; conditions: in vivo, read-out: beta t1/2 (converted); method in brief: as §2
[3] = test system: Mycobacterium tuberculosis; assay: Antimycobacterial activity against Mycobacterium tuberculosis H37Rv in liquid broth culture medium; assay type: functional
Method in brief: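 M. tuberculosis H37Rv replicating in liquid broth culture medium; MIC80 determined, i.e. concentration inhibiting 80% of growth.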

Cytochrome P450 1A2 = target: T1, Cytochrome P450 1A2 (Homo sapiens, UniProt P05177); assay: Inhibition of recombinant CYP1A2 (unknown origin) by LC/MS/MS analysis; assay type: ADME; method in brief: as §1
T1 sequence (P05177 whole entry): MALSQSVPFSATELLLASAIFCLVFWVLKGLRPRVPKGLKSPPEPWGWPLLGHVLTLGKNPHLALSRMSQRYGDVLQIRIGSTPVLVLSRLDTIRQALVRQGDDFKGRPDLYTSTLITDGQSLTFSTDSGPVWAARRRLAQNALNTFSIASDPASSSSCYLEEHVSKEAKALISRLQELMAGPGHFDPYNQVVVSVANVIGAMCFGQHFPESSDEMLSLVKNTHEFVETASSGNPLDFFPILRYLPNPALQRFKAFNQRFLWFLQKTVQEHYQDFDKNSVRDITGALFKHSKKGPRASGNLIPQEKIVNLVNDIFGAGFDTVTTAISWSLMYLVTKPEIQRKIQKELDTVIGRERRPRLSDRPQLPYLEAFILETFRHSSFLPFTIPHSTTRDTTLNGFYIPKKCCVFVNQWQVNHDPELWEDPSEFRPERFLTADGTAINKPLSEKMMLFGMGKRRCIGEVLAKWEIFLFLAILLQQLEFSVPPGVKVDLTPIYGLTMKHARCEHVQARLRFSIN

Cytochrome P450 2D6 = Cytochrome P450 2D6 (Homo sapiens, UniProt P10635); assay: Inhibition of recombinant CYP2D6 (unknown origin) by LC/MS/MS analysis; assay type: ADME; method in brief: as §1
[4] = Cmax in mouse at 10 mg/kg, po; assay type: ADME, organism-based; design: dose 10 mg/kg, route oral; conditions: in vivo; method in brief: as §2
[5] = AUC (0 to infinity) in mouse at 10 mg/kg, po; assay type: ADME, organism-based; design: time infinity, dose 10 mg/kg, route oral; conditions: plasma; method in brief: as §2
Cytochrome P450 2C19 = Cytochrome P450 2C19 (Homo sapiens, UniProt P33261); assay: Inhibition of recombinant CYP2C19 (unknown origin) by LC/MS/MS analysis; assay type: ADME; method in brief: as §1
[6] = Clearence in mouse at 2 mg/kg, iv; assay type: ADME, organism-based; design: dose 2 mg/kg, route intravenous; conditions: in vivo; method in brief: as §2
[7] = Half life in mouse at 10 mg/kg, po; assay type: ADME, organism-based; design: dose 10 mg/kg, route oral; conditions: in vivo; method in brief: as §2
[8] = Half life in human liver microsomes; assay type: ADME
Method in brief: (§3)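 Metabolic stability measured by incubation in human or mouse liver microsomal preparations; half-life reported.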

[9] = Half life in mouse liver microsomes; assay type: ADME; method in brief: as §3
[10] = Oral bioavailability in mouse at 10 mg/kg; assay type: ADME, organism-based; conditions: in vivo; method in brief: as §2
[11] = test system: Mycobacterium tuberculosis; assay: Antimycobacterial activity against Mycobacterium tuberculosis H37Rv in macrophages; assay type: functional
Method in brief: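 M. tuberculosis H37Rv replicating inside macrophages; intracellular MIC80 determined, i.e. concentration inhibiting 80% of growth.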

Cytochrome P450 3A4 = Cytochrome P450 3A4 (Homo sapiens, UniProt P08684); assay: Inhibition of recombinant CYP3A4 (unknown origin) by LC/MS/MS analysis; assay type: ADME; method in brief: as §1
[12] = Tmax in mouse at 10 mg/kg, po; assay type: ADME, organism-based; design: dose 10 mg/kg, route oral; conditions: in vivo; method in brief: as §2
[13] = test system: Mycobacterium tuberculosis; assay: Antimycobacterial activity against Mycobacterium tuberculosis H37Rv infected in BALB/c mouse assessed as lung bacterial load at 2 mg/kg administered 3 weeks after infection via oral gavage for 28 days, five times per week measured per lung (reference value: 7.24 +/- 0.17 log10 CFU); assay type: functional
Method in brief: (§4)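 BALB/c mice infected intranasally with 2 x10^2 to 2 x 10^3 CFU M. tuberculosis H37Rv; oral gavage treatment started 3 weeks post-infection, given five times per week for 28 days; lung bacterial burden enumerated as log10 CFU per lung; values reported ± spread; untreated infected mice as baseline.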

[14] = Solubility of the compound in phosphate buffer at pH 7.4; assay type: physicochemical
[15] = Solubility of the compound in aqueous solution at pH 2.1; assay type: physicochemical
[16] = test system: Mycobacterium tuberculosis; assay: Antimycobacterial activity against Mycobacterium tuberculosis H37Rv infected in BALB/c mouse assessed as lung bacterial load at 50 mg/kg administered 3 weeks after infection via oral gavage for 28 days, five times per week measured per lung (reference value: 7.24 +/- 0.17 log10 CFU); assay type: functional; method in brief: as §4
[17] = test system: Mycobacterium tuberculosis; assay: Antimycobacterial activity against Mycobacterium tuberculosis H37Rv infected in BALB/c mouse assessed as lung bacterial load at 10 mg/kg administered 3 weeks after infection via oral gavage for 28 days, five times per week measured per lung (reference value: 7.24 +/- 0.17 log10 CFU); assay type: functional; method in brief: as §4
[18] = test system: Mycobacterium tuberculosis; assay: Antimycobacterial activity against Mycobacterium tuberculosis H37Rv infected in BALB/c mouse assessed as lung bacterial load administered 3 weeks after infection via oral gavage for 28 days, five times per week measured per lung; assay type: functional, organism-based; method in brief: as §4
[19] = test system: Mycobacterium tuberculosis; assay: Antimycobacterial activity against Mycobacterium tuberculosis H37Rv infected in BALB/c mouse assessed as lung bacterial load at 15 mg/kg administered 3 weeks after infection via oral gavage for 28 days, five times per week measured per lung (reference value: 7.24 +/- 0.17 log10 CFU); assay type: functional; method in brief: as §4

Sequence of Cytochrome P450 3A4 (P08684 whole entry): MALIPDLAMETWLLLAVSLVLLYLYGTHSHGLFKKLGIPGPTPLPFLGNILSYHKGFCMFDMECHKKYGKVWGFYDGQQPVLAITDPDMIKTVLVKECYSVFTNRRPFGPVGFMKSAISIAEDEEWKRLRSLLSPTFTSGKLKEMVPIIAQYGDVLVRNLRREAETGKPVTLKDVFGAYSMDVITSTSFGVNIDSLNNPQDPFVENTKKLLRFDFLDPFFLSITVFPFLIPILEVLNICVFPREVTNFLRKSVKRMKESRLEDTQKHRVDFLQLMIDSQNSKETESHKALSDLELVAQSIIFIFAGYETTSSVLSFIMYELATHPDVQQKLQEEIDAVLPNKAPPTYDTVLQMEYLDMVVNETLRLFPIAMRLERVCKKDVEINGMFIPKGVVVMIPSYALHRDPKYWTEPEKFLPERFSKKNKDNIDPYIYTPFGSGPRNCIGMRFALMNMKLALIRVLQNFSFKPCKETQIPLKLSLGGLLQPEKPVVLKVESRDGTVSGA
Sequence of Cytochrome P450 2C19 (P33261 whole entry): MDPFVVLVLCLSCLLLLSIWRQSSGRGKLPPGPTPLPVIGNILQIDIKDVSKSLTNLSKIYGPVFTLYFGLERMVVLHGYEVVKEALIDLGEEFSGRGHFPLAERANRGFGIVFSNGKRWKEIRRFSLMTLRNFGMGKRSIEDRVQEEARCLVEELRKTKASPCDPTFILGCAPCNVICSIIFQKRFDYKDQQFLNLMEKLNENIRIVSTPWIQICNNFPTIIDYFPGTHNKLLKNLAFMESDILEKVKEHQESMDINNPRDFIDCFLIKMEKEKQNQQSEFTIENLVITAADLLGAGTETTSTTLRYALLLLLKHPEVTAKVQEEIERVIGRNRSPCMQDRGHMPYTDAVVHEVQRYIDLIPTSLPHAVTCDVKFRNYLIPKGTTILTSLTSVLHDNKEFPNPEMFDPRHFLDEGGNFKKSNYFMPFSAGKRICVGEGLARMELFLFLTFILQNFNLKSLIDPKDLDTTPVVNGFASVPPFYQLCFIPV
Sequence of Cytochrome P450 2C9 (P11712 whole entry): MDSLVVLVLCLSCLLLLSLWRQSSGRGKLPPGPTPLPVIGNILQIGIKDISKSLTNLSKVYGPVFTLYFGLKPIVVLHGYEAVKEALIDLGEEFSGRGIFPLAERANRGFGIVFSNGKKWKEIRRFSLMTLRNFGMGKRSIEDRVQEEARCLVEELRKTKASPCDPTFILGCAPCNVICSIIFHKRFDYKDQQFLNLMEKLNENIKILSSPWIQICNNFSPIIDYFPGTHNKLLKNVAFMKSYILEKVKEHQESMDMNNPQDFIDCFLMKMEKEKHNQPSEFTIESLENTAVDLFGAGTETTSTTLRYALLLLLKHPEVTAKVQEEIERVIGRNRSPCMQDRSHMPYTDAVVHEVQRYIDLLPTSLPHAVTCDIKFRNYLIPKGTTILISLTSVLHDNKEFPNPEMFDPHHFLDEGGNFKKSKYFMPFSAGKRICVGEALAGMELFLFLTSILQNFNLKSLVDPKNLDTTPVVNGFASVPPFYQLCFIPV
Sequence of Cytochrome P450 2D6 (P10635 whole entry): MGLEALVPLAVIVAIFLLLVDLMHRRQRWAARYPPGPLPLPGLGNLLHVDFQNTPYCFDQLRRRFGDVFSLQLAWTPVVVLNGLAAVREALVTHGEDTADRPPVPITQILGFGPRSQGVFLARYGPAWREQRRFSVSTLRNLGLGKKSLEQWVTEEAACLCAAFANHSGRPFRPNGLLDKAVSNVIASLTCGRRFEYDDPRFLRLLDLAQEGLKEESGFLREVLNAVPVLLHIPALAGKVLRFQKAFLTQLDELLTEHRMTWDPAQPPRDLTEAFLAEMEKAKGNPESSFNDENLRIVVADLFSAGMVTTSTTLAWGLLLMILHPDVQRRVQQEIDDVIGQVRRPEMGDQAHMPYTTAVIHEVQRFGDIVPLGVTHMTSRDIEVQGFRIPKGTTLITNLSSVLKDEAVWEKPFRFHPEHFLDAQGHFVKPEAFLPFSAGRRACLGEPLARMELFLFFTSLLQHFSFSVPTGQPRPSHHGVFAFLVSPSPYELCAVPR

In the case of CCc1nc2cc(Cl)ccn2c1C(=O)NCc1ccc(N2CCN(c3ccc(F)cc3)CC2)cc1, the IC50 (Cytochrome P450 2C9) is reported as > 40 µM, the Vd [1] is reported as 0.877 L/kg and the half-life [2] is reported as 6.15 h. For the same compound, the MIC80 [3] was 5.7 nM (≈ 2.8 ng/mL), the IC50 (Cytochrome P450 1A2) was > 40 µM and the IC50 (Cytochrome P450 2D6) was > 40 µM. The Cmax [4] was 4450 ng/mL, the AUC(0-inf) [5] was 59600 ng·h/mL and the IC50 (Cytochrome P450 2C19) was > 40 µM. The clearance [6] was 1.9 mL/min/kg, the half-life [7] was 9.4 h and the half-life [8] was > 2 h. The half-life [9] was 0.555 h, the bioavailability [10] was 69.9% and the MIC80 [11] was 0.3 nM (≈ 0.148 ng/mL). The IC50 (Cytochrome P450 3A4) was > 40 µM and the Tmax [12] was 2 h.
For CCc1nc2cc(Cl)ccn2c1C(=O)NCc1ccc(N2CCC(c3ccc(OC(F)(F)F)cc3)CC2)cc1, the IC50 (Cytochrome P450 2C9) was 0.14 µM, the Vd [1] was 14.3 L/kg and the half-life [2] was 62.3 h. For the same compound, the MIC80 [3] was 4 nM (≈ 2.23 ng/mL), the IC50 (Cytochrome P450 1A2) was > 100 µM and the IC50 (Cytochrome P450 2D6) was > 100 µM. It also gave a Cmax [4] of 1990 ng/mL, a log10cfu [13] of 6.23 and an AUC(0-inf) [5] of 27300 ng·h/mL. The solubility [14] was 1.32 µg/mL (≈ 2.37 µM), the solubility [15] was 55.8 µg/mL (≈ 100 µM) and the IC50 (Cytochrome P450 2C19) was 0.29 µM. It also gave a clearance [6] of 3.15 mL/min/kg, a log10cfu [16] of 5.65 and a half-life [7] of 21.3 h. For the same compound, the log10cfu [17] was 5.72, the half-life [8] was > 2 h and the half-life [9] was > 2 h. For the same compound, the bioavailability [10] was 80.2%, the inhibition [18] was “Dose-dependent effect” and the MIC80 [11] was 3.7 nM (≈ 2.06 ng/mL). For the same compound, the IC50 (Cytochrome P450 3A4) was > 100 µM and the Tmax [12] was 2 h.
In the case of NNC(=O)c1ccncc1 [ISONIAZID], the MIC80 [3] is reported as 449 nM (≈ 61.6 ng/mL), the log10cfu [19] is reported as 5.01 and the inhibition [18] is reported as “Dose-dependent effect”. The MIC80 [11] was 617 nM (≈ 84.6 ng/mL).
In the case of CCc1nc2ccc(Cl)cn2c1C(=O)NCc1ccc(N2CCC(c3ccc(OC(F)(F)F)cc3)CC2)cc1 [TELACEBEC], the IC50 (Cytochrome P450 2C9) is reported as > 100 µM, the Vd [1] is reported as 5.27 L/kg and the half-life [2] is reported as 16.5 h. The MIC80 [3] was 4 nM (≈ 2.23 ng/mL), the IC50 (Cytochrome P450 1A2) was > 100 µM and the IC50 (Cytochrome P450 2D6) was > 100 µM. For the same compound, the Cmax [4] was 1490 ng/mL, the AUC(0-inf) [5] was 44100 ng·h/mL and the solubility [14] was 1.71 µg/mL (≈ 3.07 µM). The solubility [15] was 41.5 µg/mL (≈ 74.5 µM), the IC50 (Cytochrome P450 2C19) was > 100 µM and the clearance [6] was 4 mL/min/kg. For the same compound, the half-life [7] was 23.4 h, the half-life [8] was > 2 h and the half-life [9] was > 2 h. The bioavailability [10] was 90.7%, the MIC80 [11] was 1.43 nM (≈ 0.797 ng/mL) and the IC50 (Cytochrome P450 3A4) was > 100 µM. It also gave a Tmax [12] of 2 h.
